Most compounds without a hit are left out; they make up all but 2.3% or so of the library.
TRPC6 act: mouse TRPC6 channel activation; HEK293-TRPC6 membrane potential dye fluorescence; stronger effect = higher value; 310,000 tested, 0.13% active; B-score at 10 µM;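 active = B-score of the integrated fluorescence ratio above library mean plus 3 SD, and starting fluorescence ratio within library mean plus 5 SD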;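 note: higher score means more depolarization so channel activation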
TRPC6 inh: blocks the mouse TRPC6 cation channel | Q61143 | HEK293-TRPC6, membrane potential dye, ACh-evoked depolarization; stronger effect = lower value | B-score at 10 µM | 310,000 tested, 1.1% active | AID 2553;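 active = B-score under library mean minus 3 SD, initial fluorescence not abnormally high, positive integrated signal ratio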;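 note: B-score derived from integrated fluorescence ratio over the kinetic read; more negative B-score means stronger inhibition of depolarization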
TRPC4 block: inhibitors of mouse TRPC4 channel; HEK293 TRPC4beta/mu-opioid, DAMGO-evoked Fluo4 calcium flux; stronger effect = lower value; B-score at 10 µM; 300,000 tested, 0.39% active; AID 2247;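 active = B-score over 3 SD under the library average, no early fluorescence shift, positive overall ratio signal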
Target sequence (Q9QUQ5 whole entry, looked up): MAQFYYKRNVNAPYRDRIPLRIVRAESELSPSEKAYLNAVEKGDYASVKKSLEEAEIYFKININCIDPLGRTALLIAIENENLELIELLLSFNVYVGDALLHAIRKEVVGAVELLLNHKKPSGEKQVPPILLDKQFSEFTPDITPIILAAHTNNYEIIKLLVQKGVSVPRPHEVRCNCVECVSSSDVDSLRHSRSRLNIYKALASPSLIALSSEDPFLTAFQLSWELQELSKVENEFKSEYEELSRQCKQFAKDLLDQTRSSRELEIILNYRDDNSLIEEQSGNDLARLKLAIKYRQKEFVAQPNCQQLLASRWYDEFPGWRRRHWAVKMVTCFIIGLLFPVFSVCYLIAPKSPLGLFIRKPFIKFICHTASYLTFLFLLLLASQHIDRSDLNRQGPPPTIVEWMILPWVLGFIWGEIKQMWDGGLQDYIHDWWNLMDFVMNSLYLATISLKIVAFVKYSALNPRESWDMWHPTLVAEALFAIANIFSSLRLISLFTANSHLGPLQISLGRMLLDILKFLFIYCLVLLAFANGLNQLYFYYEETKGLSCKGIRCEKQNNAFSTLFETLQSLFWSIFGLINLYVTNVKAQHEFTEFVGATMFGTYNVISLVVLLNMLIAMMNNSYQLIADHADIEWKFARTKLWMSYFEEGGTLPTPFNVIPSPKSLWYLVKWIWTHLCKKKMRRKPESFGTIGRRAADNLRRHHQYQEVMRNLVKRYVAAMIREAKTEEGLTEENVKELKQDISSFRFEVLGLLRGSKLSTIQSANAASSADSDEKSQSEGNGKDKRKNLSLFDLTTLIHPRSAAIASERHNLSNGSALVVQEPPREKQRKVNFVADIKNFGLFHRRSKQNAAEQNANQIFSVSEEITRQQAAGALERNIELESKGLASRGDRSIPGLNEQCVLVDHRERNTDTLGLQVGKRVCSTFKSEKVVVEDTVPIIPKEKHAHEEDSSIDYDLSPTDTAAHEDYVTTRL
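Assay system: TRPC4beta/mu-opioid receptor HEK293 cell line; compound dosing: single concentration per test compound; detection: Fluo4 Ca2+ flux fluorescence; evaluation: per-well B score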
TRPC4 PAM: TRPC4 (mouse) allosteric potentiation. HEK293 TRPC4beta/mu-opioid, DAMGO EC20, Fluo-4 Ca2+ flux; stronger effect = higher value. B-score at 10 µM. 310,000 tested, 0.42% active;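 active = B-score of calcium response area above 5 SD of library B-scores, with initial fluorescence ratio within 5 SD of library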;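 note: B-score of integrated fluorescence ratio over time as area under calcium response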
TRPC4 agonist: TRPC4 (mouse) channel activation; Q9QUQ5; HEK293 TRPC4beta/mu-opioid, Fluo4 calcium fluorescence; stronger effect = higher value; B-score at 10 µM; 310,000 tested, 0.49% active; AID 2237;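 active = B-score above 5 SD of library B-scores, and initial fluorescence ratio not above library mean plus 5 SD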;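 note: positive B-score marks a calcium rise read as TRPC4 activation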
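System – HEK293 cells stably co-expressing mouse TRPC4beta and mu-opioid receptor · Signal – Fluo4 calcium-sensitive dye fluorescence, kinetic, 1 Hz baseline · Benchmarks – buffer (low) and maximal DAMGO (high) · Read-out – B score of integrated fluorescence ratio per well · Incubation – dye loading 45 min room temperature, 110 s kinetic read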
TRPC4 sel inh 2: second check of whether TRPC6 inhibitors also affect mouse TRPC4. AID 2776. inhibition, % at 10 µM. shares compounds with TRPC6 inh. HEK293 TRPC4/MOR, membrane potential dye fluorescence; channel activated by saturating DAMGO dose. 920 tested, 42% active;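 active = compounds whose fluorescence signal differed from control wells by over 3 SD, either direction, in both duplicate plates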
TRPC4 spec: selectivity of TRPC6 inhibitors: effect on mouse TRPC4 | shares compounds with TRPC6 inh | activity change, negative = inhibition, % at 10 µM | HEK293 TRPC4/mu-opioid, membrane potential fluorescence | 920 tested, 61% active;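 active = rise or fall in signal beyond 3 SD of buffer-only wells in both replicate plates, either sign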;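 note: integrated kinetic ratio of fluorescence range over baseline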
HEK293 MPD ctr 2-1: parental HEK293 nonspecific activity of TRPC6 inhibitors, second screen; AID 2779; parental HEK293 membrane potential dye fluorescence; maximal acetylcholine challenge after compound addition; shares compounds with TRPC6 inh; signal change vs control, % at 10 µM; 920 tested, 31% active;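 active = membrane potential signal moving either way by over 3 SD of the maximum-effect control, in both duplicate plates, meaning non-specific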
HEK293 MPD ctr-1: parental HEK293 nonspecific activity of TRPC6 inhibitors; shares compounds with TRPC6 inh; 920 tested, 60% active; membrane potential signal change, % at 10 µM; parental HEK293 membrane potential dye fluorescence;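 active = membrane potential signal shifting up or down by more than 3 SD of buffer-only wells, on both duplicate plates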
HEK293 MPD ctr-2: parental HEK293 nonspecific activity of TRPC6 modulators; shares compounds with TRPC6 inh; membrane potential dye fluorescence; membrane potential signal change, % at 10 µM; 2,400 tested, 51% active; AID 488924;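 active = membrane potential signal moves up or down beyond 5 SD from buffer-only wells, on both duplicate plates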
HEK293 MPD ctr 2-2: second check of TRPC6 modulator effects in parental HEK293 cells; shares compounds with TRPC6 inh; membrane potential dye fluorescence; after compound, maximal acetylcholine stimulation; inhibition, % at 10 µM; 2,400 tested, 14% active;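 active = membrane potential signal drops by more than 5 SD from the mean control signal, in both duplicate plates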;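 note: plate controls were acetylcholine ECmax control wells for no effect and buffer only wells for full effect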
TRPC4/MOR mod: tests whether TRPC6 modulators also affect mouse TRPC4; percent change from control (negative = decrease, positive = increase), % at 10 µM; 2,400 tested, 69% active; HEK293 TRPC4/mu-opioid, membrane potential fluorescence; AID 488927; shares compounds with TRPC6 inh;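 active = membrane potential signal moved up or down beyond 5 SD of buffer control wells, in both duplicate plates, actives on both sides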;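 note: plate controls were assay buffer wells for no effect and DAMGO maximal-effect wells for full effect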
TRPC4 ctr inh 2: mouse TRPC4 off-target activity of TRPC6 modulators, second screen; shares compounds with TRPC6 inh; HEK293 TRPC4/mu-opioid, membrane potential dye fluorescence; stimulated with maximal-effect DAMGO; inhibition, % at 10 µM; 2,400 tested, 55% active;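 active = drop in membrane potential signal beyond 5 SD of the control wells in both duplicate plates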;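 note: TRPC4 counter screen for TRPC6 hits run under conditions tuned for TRPC6 not TRPC4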
TRPC6 block conf: confirmation of mouse TRPC6 inhibitors; shares compounds with TRPC6 inh; HEK293-TRPC6, membrane potential dye, ACh-evoked depolarization; inhibition, % at 10 µM; 3,300 tested, 43% active; AID 488960;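 active = fluorescence ratio falls more than 5 SD below the full-stimulation control mean, in both duplicate runs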;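 note: integrated fluorescence ratio of peak minus minimum over baseline after agonist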
TRPC6 act conf: confirmation of mouse TRPC6 activators. activation, % at 10 µM. AID 488961. HEK293-TRPC6 membrane potential dye fluorescence, FDSS. 2,800 tested, 11% active. shares compounds with TRPC6 inh;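 active = ratio signal rise beyond 5 SD above unstimulated control wells' mean, seen in both duplicate runs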;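 note: plate controls were buffer EC0 wells for no effect and acetylcholine ECmax response for full effect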
* marks the source's active call; other numbers are inactive results; i = inactive; x = no result shown.

SMILES | TRPC6 act | TRPC6 inh | TRPC4 block | TRPC4 PAM | TRPC4 agonist | HEK293 MPD ctr-2 | HEK293 MPD ctr 2-2 | TRPC4/MOR mod | TRPC4 ctr inh 2 | TRPC6 block conf | TRPC6 act conf | others
CCN1CCN(c2ccc(S(=O)(=O)N3CCCCC3)cc2NC(=O)c2cccc(C)c2)CC1 | i | i | i | i | i | x | x | x | x | x | x
CCOC(CCNC(=O)c1cc2c(=O)[nH]c3ccccc3c2s1)OCC | i | i | i | i | i | x | x | x | x | x | x
CCCN(Cc1nnc(-c2ccccc2Cl)o1)C(=O)c1oc2ccccc2c1C | i | i | i | i | i | x | x | x | x | x | x
COc1ccc(-c2csc3nc(C)nc(N4CCC(C)CC4)c23)cc1OC | i | -6.6* | i | 23* | i | x | x | x | x | 59%* | x | TRPC4 sel inh 2=i;TRPC4 spec=3.6%*;HEK293 MPD ctr 2-1=i;HEK293 MPD ctr-1=2.4%*
CCCn1c(C)cc(=O)c2cc(NC(=O)c3cnccn3)ccc21 | i | -12* | i | i | i | -300%* | 86%* | -60%* | 60%* | 66%* | i
CCCN1CCc2c(sc3nc(SC)n(-c4ccccc4)c(=O)c23)C1 | i | i | i | i | i | x | x | x | x | x | x
CCc1nc(C(N)=O)c2[nH]c(=O)n(-c3ccc(OC)cc3OC)c2n1 | i | i | i | i | i | x | x | x | x | x | x
CCCCCC[N+](C)(C)CC/C=C1/c2ccccc2Sc2ccc(Cl)cc21 | i | -6.6* | -7* | i | i | x | x | x | x | 78%* | i | TRPC4 sel inh 2=i;TRPC4 spec=i;HEK293 MPD ctr 2-1=i;HEK293 MPD ctr-1=i
COc1ccccc1CC(=O)N(CCC1=CCCCC1)c1c(N)n(Cc2ccccc2)c(=O)[nH]c1=O | i | i | i | i | i | x | x | x | x | x | x
COc1ccc(S(=O)(=O)N2CCN(c3cc(-c4ccccc4)nc4ncnn34)CC2)cc1 | i | i | i | i | i | x | x | x | x | x | x
Cc1cccc(-c2cc3nc(C)cc(NCCCN(C)C)n3n2)c1 | i | -7.2* | i | 13* | i | -194%* | 74%* | -40%* | 60%* | 56%* | i
COc1ccc(C)c2sc(N(CCN(C)C)C(=O)c3cccc(N4C(=O)CCC4=O)c3)nc12 | i | -6.4* | i | i | 68* | i | i | -18%* | 44%* | i | i
CCc1ccccc1OCC(=O)NC1CCCC1 | i | -5.8* | i | i | i | 112%* | i | 20%* | i | 41%* | x

Source: PubChem
